Test results: ChEMBL document CHEMBL2046352, “Discovery of novel 5-(ethyl or hydroxymethyl) analogs of 2'-'up' fluoro (or hydroxyl) pyrimidine nucleosides as a new class of Mycobacterium tuberculosis, Mycobacterium bovis and Mycobacterium avium inhibitors” (Bioorg Med Chem, 2012)
Calls of active or inactive are those of the source. The calls are words filed in the database; no cut-off is given here.

Experiments:
[1] = test system: Mycobacterium tuberculosis; assay: Antimycobacterial activity against Mycobacterium tuberculosis H37Ra assessed as inhibition of microbial growth at 15 to 20 ug/ml incubated for 6 days by MABA method; assay type: functional
[2] = test system: Mycobacterium tuberculosis; assay: Antimycobacterial activity against Mycobacterium tuberculosis H37Ra assessed as inhibition of microbial growth at 10 ug/ml incubated for 6 days by MABA method; assay type: functional; conditions: 144 h, read-out: GI
Outline: (§1)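 Microplate alamar blue assay in 7H9GC medium. Compounds dissolved in DMSO at 10 mg/mL (stock), diluted to 100, 50, 25, 10, 5, 1 and 0.5 ug/mL, each in triplicate. Frozen inoculum added at final 2.5 x 10^5 CFU/mL. Bacteria-alone and medium-alone control wells. Read by colour change and fluorescence. % inhibition = (test − M bkg)/(B − M bkg) x 100, mean of two experiments. MIC50 = lowest concentration giving ≥50% inhibition.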

[3] = test system: Mycobacterium tuberculosis; assay: Antimycobacterial activity against Mycobacterium tuberculosis H37Ra assessed as inhibition of microbial growth at 50 ug/ml incubated for 6 days by MABA method; assay type: functional; conditions: 144 h, read-out: GI; outline: as §1
[4] = test system: Mycobacterium tuberculosis; assay: Antimycobacterial activity against Mycobacterium tuberculosis H37Ra assessed as inhibition of microbial growth at 100 ug/ml incubated for 6 days by MABA method; assay type: functional; conditions: 144 h, read-out: GI; outline: as §1
[5] = test system: Mycobacterium tuberculosis; assay: Antimycobacterial activity against Mycobacterium tuberculosis H37Ra assessed as inhibition of microbial growth at 5 ug/ml incubated for 6 days by MABA method; assay type: functional; conditions: 144 h, read-out: GI; outline: as §1
[6] = test system: Mycobacterium tuberculosis; assay: Antimycobacterial activity against Mycobacterium tuberculosis H37Ra assessed as inhibition of microbial growth incubated for 6 days by MABA method; assay type: functional; conditions: 144 h; outline: as §1
[7] = Toxicity against human HuH7 cells after 2 days by XTT assay; assay type: cell-based, Huh-7
Outline: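 Huh-7 hepatoma cells seeded at 2 x 10^4/well, allowed to attach 6–8 h, then exposed to 200, 100, 50, 10 and 1 ug/mL with a DMSO control for two days at 37 °C. Viability by XTT, 4 h at 37 °C, absorbance 450–500 nm.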

[8] = test system: Mycobacterium avium; assay: Antimycobacterial activity against Mycobacterium avium ATCC 25291 assessed as inhibition of microbial growth at 100 ug/ml incubated for 6 days by MABA method; assay type: functional, Mycobacterium avium subsp. avium ATCC 25291; conditions: ATCC 25291, 144 h, read-out: GI; outline: as §1
[9] = Toxicity against human HuH7 cells after 2 days by [3H]thymidine incorporation assay; assay type: cell-based, Huh-7
Outline: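 Huh-7 cells plated at 1 x 10^4/well and exposed in triplicate to 200, 100, 50, 10 and 1 ug/mL with a DMSO control for two days at 37 °C. Pulsed with 0.5 uCi/well [3H]-thymidine for 12–18 h, harvested onto filters, incorporation counted by liquid scintillation.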

[10] = test system: Mycobacterium avium; assay: Antimycobacterial activity against Mycobacterium avium ATCC 25291 assessed as inhibition of microbial growth at 0.5 to 100 ug/ml incubated for 6 days by MABA method; assay type: functional, Mycobacterium avium subsp. avium ATCC 25291; outline: as §1
[11] = test system: Mycobacterium tuberculosis; assay: Antimycobacterial activity against Mycobacterium tuberculosis H37Ra assessed as inhibition of microbial growth at 0.5 to 100 ug/ml incubated for 6 days by MABA method; assay type: functional; outline: as §1
[12] = test system: Mycobacterium tuberculosis; assay: Antimycobacterial activity against Mycobacterium tuberculosis H37Rv assessed as inhibition of microbial growth at 2 ug/ml by radiometric-BACTEC assay; assay type: functional, organism-based
[13] = test system: Mycobacterium tuberculosis; assay: Antimycobacterial activity against Mycobacterium tuberculosis H37Ra assessed as inhibition of microbial growth at 0.5 ug/ml incubated for 6 days by MABA method; assay type: functional; conditions: 144 h, read-out: GI; outline: as §1
[14] = test system: Mycobacterium avium; assay: Antimycobacterial activity against Mycobacterium avium ATCC 25291 assessed as inhibition of microbial growth at 2 ug/ml incubated for 6 days by MABA method; assay type: functional, Mycobacterium avium subsp. avium ATCC 25291; conditions: ATCC 25291, 144 h, read-out: GI
[15] = test system: Mycobacterium avium; assay: Antimycobacterial activity against Mycobacterium avium ATCC 25291 assessed as inhibition of microbial growth at 10 ug/ml incubated for 6 days by MABA method; assay type: functional, Mycobacterium avium subsp. avium ATCC 25291; conditions: ATCC 25291, 144 h, read-out: GI; outline: as §1
[16] = test system: Mycobacterium avium; assay: Antimycobacterial activity against Mycobacterium avium ATCC 25291 assessed as inhibition of microbial growth at 50 ug/ml incubated for 6 days by MABA method; assay type: functional, Mycobacterium avium subsp. avium ATCC 25291; conditions: ATCC 25291, 144 h, read-out: GI; outline: as §1
[17] = test system: Mycobacterium tuberculosis; assay: Potency index, ratio of MIC50 for cycloserine to MIC50 for compound against Mycobacterium tuberculosis H37Ra incubated for 6 days by MABA method; assay type: functional
[18] = test system: Mycobacterium avium; assay: Antimycobacterial activity against Mycobacterium avium ATCC 25291 assessed as inhibition of microbial growth incubated for 6 days by MABA method; assay type: functional, Mycobacterium avium subsp. avium ATCC 25291; conditions: ATCC 25291, 144 h; outline: as §1
[19] = test system: Mycobacterium tuberculosis; assay: Antimycobacterial activity against Mycobacterium tuberculosis H37Rv assessed as inhibition of microbial growth by radiometric-BACTEC assay; assay type: functional
[20] = test system: Mycobacterium tuberculosis; assay: Antimycobacterial activity against Mycobacterium tuberculosis H37Rv assessed as inhibition of microbial growth at 1 ug/ml by radiometric-BACTEC assay; assay type: functional; conditions: read-out: GI
[21] = test system: Mycobacterium tuberculosis; assay: Antimycobacterial activity against Mycobacterium tuberculosis H37Ra assessed as inhibition of microbial growth at 0.1 ug/ml incubated for 6 days by MABA method; assay type: functional; conditions: 144 h, read-out: GI

Row | Structure (SMILES) | inhibition of growth at 50 µg/mL [3] | inhibition of growth at 100 µg/mL [4] | MIC50 [6] | CC50 at 48 h [7] | inhibition of growth at 100 µg/mL [8] | CC50 at 48 h [9] | growth inhibition (GI) [10] | other results
1 | N[C@@H]1CONC1=O [CYCLOSERINE] | 100% | 100% | 5 µg/mL |  |  |  |  | growth inhibition (GI) [1]: 80%; inhibition of growth at 10 µg/mL [2]: 60%; inhibition of growth at 5 µg/mL [5]: 50%
2 | COCc1cn([C@@H]2O[C@H](CO)[C@@H](O)[C@@H]2O)c(=O)nc1N | 60% | 80% |  | > 100 µg/mL | 20% | > 100 µg/mL |  | inhibition of growth at 10 µg/mL [2]: 50%
3 | CCc1cn([C@@H]2O[C@H](CO)[C@@H](Br)[C@@H]2F)c(=O)[nH]c1=O | 65% | 78% | 5 µg/mL | > 100 µg/mL |  | > 100 µg/mL | 0% | inhibition of growth at 10 µg/mL [2]: 56%; inhibition of growth at 5 µg/mL [5]: 50%
4 | CCc1cn([C@@H]2O[C@H](CO)C[C@@H]2F)c(=O)[nH]c1=O |  | 25% |  | > 100 µg/mL | 25% | > 100 µg/mL |  | 
5 | CCc1cn([C@H]2O[C@@H](CO)[C@H](O)[C@H]2F)c(=O)[nH]c1=O (single isomer, unassigned) |  |  |  | > 100 µg/mL |  | > 100 µg/mL | 0% | growth inhibition (GI) [11]: 0%
6 | CO[C@H]1/C=C/O[C@@]2(C)Oc3c(C)c(O)c4c(O)c(c(/C=N/N5CCN(C)CC5)c(O)c4c3C2=O)NC(=O)/C(C)=C\C=C\[C@H](C)[C@H](O)[C@@H](C)[C@@H](O)[C@@H](C)[C@H](OC(C)=O)[C@@H]1C [RIFAMPIN] |  |  |  |  |  |  |  | growth inhibition (GI) [12]: inactive; inhibition of growth at 0.5 µg/mL [13]: 100%; inhibition of growth at 2 µg/mL [14]: 90%
7 | CCc1cn([C@@H]2O[C@H](CO)[C@@H](O)[C@@H]2F)c(=O)nc1N |  | 50% | 100 µg/mL | > 100 µg/mL |  | > 100 µg/mL | 0% | 
8 | O=c1[nH]c(=S)c(CO)cn1[C@@H]1O[C@H](CO)[C@@H](O)[C@@H]1O | 100% | 100% | 0.5 µg/mL | > 100 µg/mL | 73% | > 100 µg/mL |  | inhibition of growth at 10 µg/mL [15]: 50%; inhibition of growth at 50 µg/mL [16]: 58%; inhibition of growth at 0.5 µg/mL [13]: 50%; Ratio [17]: 10; inhibition of growth at 10 µg/mL [2]: 90%; MIC50 [18]: 10 µg/mL; inhibition of growth at 5 µg/mL [5]: 70%; MIC50 [19]: 1 µg/mL
9 | CCc1cn([C@@H]2O[C@H](CO)[C@@H](O)[C@@H]2F)c(=O)[nH]c1=S | 50% | 60% | 50 µg/mL | > 100 µg/mL | 35% | > 100 µg/mL |  | inhibition of growth at 50 µg/mL [16]: 25%
10 | NNC(=O)c1ccncc1 [ISONIAZID] |  |  |  |  |  |  |  | inhibition of growth at 1 µg/mL [20]: 100%; inhibition of growth at 0.1 µg/mL [21]: 10%
11 | CC[C@H]1OC(=O)[C@H](C)[C@@H](O[C@H]2C[C@@](C)(OC)[C@@H](O)[C@H](C)O2)[C@H](C)[C@@H](O[C@@H]2O[C@H](C)C[C@H](N(C)C)[C@H]2O)[C@](C)(OC)C[C@@H](C)C(=O)[C@H](C)[C@@H](O)[C@]1(C)O [CLARITHROMYCIN] |  |  |  |  |  |  |  | inhibition of growth at 2 µg/mL [14]: 100%
12 | O=c1[nH]c(=O)n([C@@H]2O[C@H](CO)[C@@H](O)[C@@H]2O)cc1CO |  |  |  | > 100 µg/mL |  | > 100 µg/mL | 0% | growth inhibition (GI) [11]: 0%
13 | CCc1cn2c(nc1=O)O[C@@H]1[C@H](F)[C@H]2O[C@@H]1CO | 25% | 25% |  | > 100 µg/mL | 50% | > 100 µg/mL |  | inhibition of growth at 50 µg/mL [16]: 25%
14 | CCc1cn([C@@H]2O[C@H](CO)[C@@H](N=[N+]=[N-])[C@@H]2F)c(=O)[nH]c1=O |  |  |  | > 100 µg/mL |  | > 100 µg/mL | 0% | growth inhibition (GI) [11]: 0%
15 | CCc1cn([C@@H]2O[C@H](COC(C)=O)[C@@H](OC(C)=O)[C@@H]2F)c(=O)[nH]c1=O | 55% | 68% |  | > 100 µg/mL | 35% | > 100 µg/mL |  | 
